ChEMBL document CHEMBL2440016, “Targeting the human parasite Leishmania donovani: discovery of a new promising anti-infectious pharmacophore in 3-nitroimidazo[1,2-a]pyridine series” (Bioorg Med Chem, 2013)

Experiments:
[1] = Selectivity index, ratio of CC50 for mouse J774.1 cells to IC50 for Leishmania donovani MHOM/IN/00/DEVI; format: functional
[2] = Cytotoxicity against mouse J774.1 cells after 72 hrs by MTT assay; format: cell-based; conditions: J774.1 cells
Outline: (§1)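 Cells plated in RPMI with 10% FCS, L-glutamine and penicillin/streptomycin, 24 h at 37 °C, 6% CO2. Compound dilutions then added for 72 h. MTT 0.5 mg/mL in PBS for 2 h, formazan dissolved in DMSO, A570 with 630 nm reference. Viability taken as % of untreated control. Doxorubicin served as positive control. CC50 from the dose-response curve.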

[3] = Selectivity index, ratio of CC50 for human HepG2 cells to IC50 for Leishmania donovani MHOM/IN/00/DEVI; format: functional
Outline: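 SI = HepG2 CC50 / L. donovani IC50.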

Leishmania donovani = assay: Antimicrobial activity against Leishmania donovani MHOM/IN/00/DEVI promastigotes after 72 hrs by MTT assay; format: functional, organism-based; conditions: Leishmania donovani, MHOM/IN/00/DEVI, 72 h; read-out: IC50
Outline: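 Log-phase promastigotes in Schneider's medium with 20% FCS, 2 mM L-glutamine and penicillin/streptomycin, at 10⁶ parasites/mL. Compound dilutions run in duplicate, final DMSO <0.5%, 72 h at 27 °C. MTT 0.5 mg/mL for 6 h at 27 °C, formazan dissolved in DMSO, A570.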

[4] = Cytotoxicity against human HepG2 cells after 72 hrs by MTT assay; format: cell-based; conditions: HepG2 cells; outline: as §1

O=[N+]([O-])c1c(CS(=O)(=O)c2ccc(Cl)cc2)nc2ccc(Cl)cn12
Ratio CC50/IC50 [1]: 1.8
CC50 at 72 h [2]: 42.4 µM
Ratio CC50/IC50 [3]: 1.1
IC50 (Leishmania donovani): 23 µM
CC50 at 72 h [4]: > 25 µM

Cc1ccccc1-c1ccc2nc(CS(=O)(=O)c3ccccc3)c([N+](=O)[O-])n2c1
Ratio CC50/IC50 [1]: <0.5
CC50 at 72 h [2]: 5 µM
IC50 (Leishmania donovani): > 10 µM
CC50 at 72 h [4]: > 9.4 µM

Cc1ccc(S(=O)(=O)Cc2nc3ccc(I)cn3c2[N+](=O)[O-])cc1
Ratio CC50/IC50 [1]: 0.9
CC50 at 72 h [2]: 34.8 µM
Ratio CC50/IC50 [3]: >1.3
IC50 (Leishmania donovani): 39.2 µM
CC50 at 72 h [4]: > 50 µM

O=[N+]([O-])c1c(CS(=O)(=O)c2ccccc2)nc2ccccn12
CC50 at 72 h [2]: > 100 µM
IC50 (Leishmania donovani): > 50 µM
CC50 at 72 h [4]: > 62.5 µM

O=[N+]([O-])c1c(CS(=O)(=O)c2ccc(-c3ccccc3)cc2)nc2ccc(Br)cn12
Ratio CC50/IC50 [1]: <1.1
CC50 at 72 h [2]: 54.4 µM
IC50 (Leishmania donovani): > 50 µM
CC50 at 72 h [4]: > 100 µM

O=[N+]([O-])c1c(CS(=O)(=O)c2ccc(Cl)cc2)nc2ccc(Br)cn12
Ratio CC50/IC50 [1]: 1.1
CC50 at 72 h [2]: 51.1 µM
Ratio CC50/IC50 [3]: 0.12
IC50 (Leishmania donovani): 45.4 µM
CC50 at 72 h [4]: 5.5 µM

O=[N+]([O-])c1c(CS(=O)(=O)c2ccccc2)nc2ccc(I)cn12
Ratio CC50/IC50 [1]: 2.1
CC50 at 72 h [2]: 27 µM
Ratio CC50/IC50 [3]: >7.9
IC50 (Leishmania donovani): 12.6 µM
CC50 at 72 h [4]: > 100 µM

O=[N+]([O-])c1c(CS(=O)(=O)c2ccc(I)cc2)nc2ccc(Br)cn12
Ratio CC50/IC50 [1]: <0.3
CC50 at 72 h [2]: 16.2 µM
Ratio CC50/IC50 [3]: <0.4
IC50 (Leishmania donovani): > 50 µM
CC50 at 72 h [4]: 20.3 µM

O=S(=O)(Cc1cn2cc(Br)ccc2n1)c1ccc(Cl)cc1
Ratio CC50/IC50 [1]: <0.9
CC50 at 72 h [2]: 43.9 µM
Ratio CC50/IC50 [3]: <0.5
IC50 (Leishmania donovani): > 50 µM
CC50 at 72 h [4]: 23 µM

O=S(=O)(Cc1cn2cc(Br)ccc2n1)c1ccccc1
Ratio CC50/IC50 [1]: <0.1
CC50 at 72 h [2]: 6.4 µM
Ratio CC50/IC50 [3]: 0.15
IC50 (Leishmania donovani): > 50 µM
CC50 at 72 h [4]: 7.3 µM

O=[N+]([O-])c1c(CS(=O)(=O)c2ccc(C(F)(F)F)cc2)nc2ccc(Br)cn12
CC50 at 72 h [2]: > 25 µM
Ratio CC50/IC50 [3]: <0.6
IC50 (Leishmania donovani): > 50 µM
CC50 at 72 h [4]: 31.7 µM

Cc1ccc(S(=O)(=O)Cc2nc3ccc(Cl)cn3c2[N+](=O)[O-])cc1
CC50 at 72 h [2]: > 94 µM
IC50 (Leishmania donovani): > 50 µM
CC50 at 72 h [4]: > 100 µM

O=[N+]([O-])c1c(CS(=O)(=O)c2ccc(F)cc2)nc2ccc(Br)cn12
CC50 at 72 h [2]: > 92.8 µM
IC50 (Leishmania donovani): > 50 µM
CC50 at 72 h [4]: > 100 µM

O=[N+]([O-])c1c(CS(=O)(=O)c2ccc(Br)cc2)nc2ccc(Br)cn12
Ratio CC50/IC50 [1]: 1.1
CC50 at 72 h [2]: 28.2 µM
Ratio CC50/IC50 [3]: 1.6
IC50 (Leishmania donovani): 24.3 µM
CC50 at 72 h [4]: 39 µM

O=S(=O)(Cc1cn2cc(I)ccc2n1)c1ccc(Cl)cc1
Ratio CC50/IC50 [1]: <0.8
CC50 at 72 h [2]: 44.2 µM
Ratio CC50/IC50 [3]: <0.8
IC50 (Leishmania donovani): > 50 µM
CC50 at 72 h [4]: 39.1 µM

O=[N+]([O-])c1c(CS(=O)(=O)c2ccc(Cl)cc2)nc2ccc(I)cn12
Ratio CC50/IC50 [1]: 1.5
CC50 at 72 h [2]: 43.6 µM
Ratio CC50/IC50 [3]: >1.7
IC50 (Leishmania donovani): 29.1 µM
CC50 at 72 h [4]: > 50 µM

COc1ccc(S(=O)(=O)Cc2nc3ccc(Br)cn3c2[N+](=O)[O-])cc1
CC50 at 72 h [2]: > 92.5 µM
IC50 (Leishmania donovani): > 50 µM
CC50 at 72 h [4]: > 100 µM

COc1cc(-c2ccc3nc(CS(=O)(=O)c4ccccc4)c([N+](=O)[O-])n3c2)cc(OC)c1OC
Ratio CC50/IC50 [1]: <0.1
CC50 at 72 h [2]: 5 µM
Ratio CC50/IC50 [3]: <0.7
IC50 (Leishmania donovani): > 50 µM
CC50 at 72 h [4]: 34.7 µM

CS(=O)(=O)Cc1nc2ccc(Br)cn2c1[N+](=O)[O-]
CC50 at 72 h [2]: > 100 µM
IC50 (Leishmania donovani): > 50 µM
CC50 at 72 h [4]: > 100 µM

O=S(=O)(Cc1cn2cc(I)ccc2n1)c1ccccc1
Ratio CC50/IC50 [1]: <0.1
CC50 at 72 h [2]: 5.2 µM
Ratio CC50/IC50 [3]: <0.1
IC50 (Leishmania donovani): > 50 µM
CC50 at 72 h [4]: 5 µM

O=[N+]([O-])c1c(CS(=O)(=O)c2ccccc2)nc2ccc(Cl)cn12
Ratio CC50/IC50 [1]: >5.5
CC50 at 72 h [2]: > 100 µM
Ratio CC50/IC50 [3]: >5.5
IC50 (Leishmania donovani): 18.2 µM
CC50 at 72 h [4]: > 100 µM

Cc1ccc(S(=O)(=O)Cc2cn3cc(Br)ccc3n2)cc1
Ratio CC50/IC50 [1]: <0.4
CC50 at 72 h [2]: 20.9 µM
Ratio CC50/IC50 [3]: <0.6
IC50 (Leishmania donovani): > 50 µM
CC50 at 72 h [4]: 28.9 µM

O=[N+]([O-])c1c(CCl)nc2ccc(Br)cn12
Ratio CC50/IC50 [1]: 0.5
CC50 at 72 h [2]: 4.9 µM
Ratio CC50/IC50 [3]: 1.6
IC50 (Leishmania donovani): 9.6 µM
CC50 at 72 h [4]: 15.6 µM

O=S(=O)(Cc1cn2cc(Cl)ccc2n1)c1ccccc1
Ratio CC50/IC50 [1]: <0.3
CC50 at 72 h [2]: 13.3 µM
Ratio CC50/IC50 [3]: <0.3
IC50 (Leishmania donovani): > 50 µM
CC50 at 72 h [4]: 16.5 µM

O=[N+]([O-])c1c(CSc2ccccc2)nc2ccc(Br)cn12
CC50 at 72 h [2]: > 6 µM
Ratio CC50/IC50 [3]: <0.05
IC50 (Leishmania donovani): > 10 µM
CC50 at 72 h [4]: 0.53 µM

Cc1ccc(S(=O)(=O)Cc2nc3ccc(Br)cn3c2[N+](=O)[O-])cc1
Ratio CC50/IC50 [1]: 1
CC50 at 72 h [2]: 44.3 µM
Ratio CC50/IC50 [3]: 0.13
IC50 (Leishmania donovani): 44.1 µM
CC50 at 72 h [4]: 5.9 µM

O=S(=O)(Cc1cn2cc(Cl)ccc2n1)c1ccc(Cl)cc1
Ratio CC50/IC50 [1]: <1.3
CC50 at 72 h [2]: 68.7 µM
Ratio CC50/IC50 [3]: <1.4
IC50 (Leishmania donovani): > 50 µM
CC50 at 72 h [4]: 71.5 µM

Cc1nc2ccccn2c1[N+](=O)[O-]
CC50 at 72 h [2]: > 100 µM
IC50 (Leishmania donovani): > 50 µM
CC50 at 72 h [4]: > 100 µM

O=[N+]([O-])c1cnc2ccccn12
CC50 at 72 h [2]: > 100 µM
IC50 (Leishmania donovani): > 50 µM
CC50 at 72 h [4]: > 100 µM

Cc1ccc(S(=O)(=O)Cc2cn3cc(Cl)ccc3n2)cc1
Ratio CC50/IC50 [1]: 0.9
CC50 at 72 h [2]: 33.3 µM
Ratio CC50/IC50 [3]: 2
IC50 (Leishmania donovani): 33.5 µM
CC50 at 72 h [4]: 68.3 µM

Cc1ccc(S(=O)(=O)Cc2cn3cc(I)ccc3n2)cc1
Ratio CC50/IC50 [1]: <0.5
CC50 at 72 h [2]: 25 µM
IC50 (Leishmania donovani): > 50 µM
CC50 at 72 h [4]: > 12.5 µM

O=S(=O)(Cc1cn2ccccc2n1)c1ccccc1
CC50 at 72 h [2]: > 100 µM
IC50 (Leishmania donovani): > 50 µM
CC50 at 72 h [4]: > 100 µM

ClCc1cn2cc(Br)ccc2n1
Ratio CC50/IC50 [1]: <1.4
CC50 at 72 h [2]: 68.4 µM
IC50 (Leishmania donovani): > 50 µM
CC50 at 72 h [4]: > 100 µM

COc1cccc2c1C(=O)c1c(O)c3c(c(O)c1C2=O)C[C@@](O)(C(=O)CO)C[C@@H]3O[C@H]1C[C@H](N)[C@H](O)[C@H](C)O1 [DOXORUBICIN]
CC50 at 72 h [2]: 0.02 µM

c1ccn2ccnc2c1
CC50 at 72 h [2]: > 100 µM
IC50 (Leishmania donovani): > 50 µM
CC50 at 72 h [4]: > 100 µM

ClCc1cn2ccccc2n1
CC50 at 72 h [2]: > 100 µM
IC50 (Leishmania donovani): > 50 µM
CC50 at 72 h [4]: > 100 µM

O=[N+]([O-])c1c(CCl)nc2ccccn12
Ratio CC50/IC50 [1]: 0.3
CC50 at 72 h [2]: 4.8 µM
Ratio CC50/IC50 [3]: 0.6
IC50 (Leishmania donovani): 15.1 µM
CC50 at 72 h [4]: 8.7 µM
